Test results taken from ChEMBL document CHEMBL1914334, “Discovery and characterization of potent and selective 4-oxo-4-(5-(5-phenyl-1,2,4-oxadiazol-3-yl)indolin-1-yl)butanoic acids as S1P₁ agonists” (Bioorg Med Chem Lett, 2011).
Converted amounts (≈) assume the structure as drawn. The source made the active and inactive calls. No cut-off for these calls is given here.

Key:
[1] = target: T1, Sphingosine 1-phosphate receptor 1 (Homo sapiens, UniProt P21453); test: Agonist activity at recombinant human S1P1 receptor expressed in HEK293 cells after 2 hrs by beta-arrestin assay; format: functional, cell-based
T1 sequence (P21453 whole entry): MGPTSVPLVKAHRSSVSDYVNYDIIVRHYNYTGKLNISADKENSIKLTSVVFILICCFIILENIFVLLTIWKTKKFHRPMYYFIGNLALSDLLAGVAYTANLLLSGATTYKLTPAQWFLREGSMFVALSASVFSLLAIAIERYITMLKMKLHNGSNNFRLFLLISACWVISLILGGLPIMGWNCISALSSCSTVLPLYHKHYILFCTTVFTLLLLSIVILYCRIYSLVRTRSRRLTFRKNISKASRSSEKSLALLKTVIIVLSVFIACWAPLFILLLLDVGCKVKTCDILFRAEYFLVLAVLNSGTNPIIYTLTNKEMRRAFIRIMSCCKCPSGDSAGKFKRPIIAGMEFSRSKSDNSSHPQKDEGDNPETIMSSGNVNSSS

[2] = Cmax in Sprague-Dawley rat at 2 mg/kg, iv and 3 mg/kg, po; format: ADME, organism-based; settings: in vivo
[3] = target: Cytochrome P450 2C9 (Homo sapiens, UniProt P11712); test: Inhibition of CYP2C9; format: ADME
[4] = target: Sphingosine 1-phosphate receptor 2 (Homo sapiens, UniProt O95136); test: Agonist activity at recombinant human S1P2 receptor expressed in HEK293 cells after 2 hrs by beta-arrestin assay; format: functional, cell-based
Chain of Sphingosine 1-phosphate receptor 2 (O95136 whole entry): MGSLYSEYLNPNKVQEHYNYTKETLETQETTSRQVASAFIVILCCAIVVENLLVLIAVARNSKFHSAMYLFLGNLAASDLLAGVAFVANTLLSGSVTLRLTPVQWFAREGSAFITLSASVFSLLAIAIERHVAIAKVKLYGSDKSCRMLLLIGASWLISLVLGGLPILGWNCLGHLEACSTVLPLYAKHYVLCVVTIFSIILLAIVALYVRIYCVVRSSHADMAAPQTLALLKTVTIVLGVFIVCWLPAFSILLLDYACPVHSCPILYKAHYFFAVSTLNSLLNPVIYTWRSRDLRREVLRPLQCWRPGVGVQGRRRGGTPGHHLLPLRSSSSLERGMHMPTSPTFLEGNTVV

[5] = target: Cytochrome P450 2D6 (Homo sapiens, UniProt P10635); test: Inhibition of CYP2D6; format: ADME
Chain of Cytochrome P450 2D6 (P10635 whole entry): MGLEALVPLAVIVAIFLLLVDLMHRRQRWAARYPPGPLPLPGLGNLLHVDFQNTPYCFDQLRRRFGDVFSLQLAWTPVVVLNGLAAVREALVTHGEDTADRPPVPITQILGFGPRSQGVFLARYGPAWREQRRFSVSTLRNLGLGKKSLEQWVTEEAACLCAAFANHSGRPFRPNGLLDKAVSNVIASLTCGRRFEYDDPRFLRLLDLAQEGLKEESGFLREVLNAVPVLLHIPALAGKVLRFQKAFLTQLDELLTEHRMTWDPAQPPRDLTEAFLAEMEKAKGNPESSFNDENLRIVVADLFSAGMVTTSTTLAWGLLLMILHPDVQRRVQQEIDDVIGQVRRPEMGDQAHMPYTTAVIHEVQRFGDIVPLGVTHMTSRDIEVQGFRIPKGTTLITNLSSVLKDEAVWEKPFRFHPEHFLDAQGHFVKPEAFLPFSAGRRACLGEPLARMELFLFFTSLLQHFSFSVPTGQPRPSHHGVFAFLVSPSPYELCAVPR

[6] = Half life in Sprague-Dawley rat at 2 mg/kg, iv and 3 mg/kg, po; format: ADME, organism-based; settings: in vivo
[7] = Clearance in Sprague-Dawley rat at 2 mg/kg, iv and 3 mg/kg, po; format: ADME, organism-based; settings: in vivo
[8] = system: Salmonella typhimurium; test: Mutagenic activity in Salmonella Typhimurium TA97a by Ames test in presence of S9 fraction; format: toxicity, organism-based; settings: salmonella enterica subsp. enterica serovar typhimurium
[9] = Protein binding in rat; format: ADME, organism-based; settings: in vivo, read-out: PB (converted)
[10] = target: T2, Sphingosine 1-phosphate receptor 4 (Homo sapiens, UniProt O95977); test: Agonist activity at recombinant human S1P4 receptor expressed in HEK293 cells after 2 hrs by beta-arrestin assay; format: functional, cell-based
T2 sequence (O95977 whole entry): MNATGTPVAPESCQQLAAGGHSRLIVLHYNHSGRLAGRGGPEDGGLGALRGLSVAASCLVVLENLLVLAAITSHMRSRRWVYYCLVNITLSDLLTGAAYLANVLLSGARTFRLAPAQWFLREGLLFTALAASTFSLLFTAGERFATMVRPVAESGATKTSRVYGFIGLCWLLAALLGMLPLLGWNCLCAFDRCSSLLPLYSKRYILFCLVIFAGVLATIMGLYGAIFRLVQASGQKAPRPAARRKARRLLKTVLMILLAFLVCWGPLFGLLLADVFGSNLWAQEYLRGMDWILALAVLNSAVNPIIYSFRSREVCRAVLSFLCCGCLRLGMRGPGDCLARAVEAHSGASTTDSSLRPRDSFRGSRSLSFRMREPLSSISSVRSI

[11] = Volume of distribution at steady state in Sprague-Dawley rat at 2 mg/kg, iv and 3 mg/kg, po; format: ADME, organism-based; settings: in vivo, read-out: Vdss
[12] = system: Salmonella typhimurium; test: Mutagenic activity in Salmonella Typhimurium TA100 by Ames test in absence of S9 fraction; format: toxicity, organism-based; settings: salmonella enterica subsp. enterica serovar typhimurium
[13] = target: Cytochrome P450 2C19 (Homo sapiens, UniProt P33261); test: Inhibition of CYP2C19; format: ADME
Chain of Cytochrome P450 2C19 (P33261 whole entry): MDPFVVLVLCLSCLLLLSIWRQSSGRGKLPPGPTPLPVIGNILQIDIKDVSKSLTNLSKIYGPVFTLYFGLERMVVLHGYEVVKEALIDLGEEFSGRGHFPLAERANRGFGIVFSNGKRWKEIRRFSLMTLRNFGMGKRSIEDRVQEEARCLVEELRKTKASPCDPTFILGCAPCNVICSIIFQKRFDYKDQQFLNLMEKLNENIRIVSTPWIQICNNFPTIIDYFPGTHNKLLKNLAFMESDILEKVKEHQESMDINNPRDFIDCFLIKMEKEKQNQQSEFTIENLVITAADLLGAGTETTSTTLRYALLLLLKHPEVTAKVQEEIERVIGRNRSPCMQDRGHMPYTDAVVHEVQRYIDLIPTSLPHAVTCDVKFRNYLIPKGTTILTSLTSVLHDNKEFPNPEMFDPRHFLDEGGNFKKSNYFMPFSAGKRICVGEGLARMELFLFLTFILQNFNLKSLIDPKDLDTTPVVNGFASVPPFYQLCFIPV

[14] = system: Salmonella typhimurium; test: Mutagenic activity in Salmonella Typhimurium TA100 by Ames test in presence of S9 fraction; format: toxicity, organism-based; settings: salmonella enterica subsp. enterica serovar typhimurium
[15] = target: Sphingosine 1-phosphate receptor 3 (Homo sapiens, UniProt Q99500); test: Agonist activity at recombinant human S1P3 receptor expressed in HEK293 cells after 2 hrs by beta-arrestin assay; format: functional, cell-based
Chain of Sphingosine 1-phosphate receptor 3 (Q99500 whole entry): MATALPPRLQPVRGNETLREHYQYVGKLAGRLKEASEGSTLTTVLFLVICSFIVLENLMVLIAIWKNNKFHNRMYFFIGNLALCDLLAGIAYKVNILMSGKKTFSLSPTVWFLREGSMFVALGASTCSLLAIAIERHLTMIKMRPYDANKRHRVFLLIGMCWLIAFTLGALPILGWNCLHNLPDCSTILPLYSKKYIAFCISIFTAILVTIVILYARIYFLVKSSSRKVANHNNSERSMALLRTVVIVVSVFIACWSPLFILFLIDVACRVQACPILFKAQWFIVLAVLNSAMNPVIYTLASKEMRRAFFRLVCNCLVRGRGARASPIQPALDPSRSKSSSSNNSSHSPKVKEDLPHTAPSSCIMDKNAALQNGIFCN

[16] = target: Cytochrome P450 3A4 (Homo sapiens, UniProt P08684); test: Inhibition of CYP3A4; format: ADME
Chain of Cytochrome P450 3A4 (P08684 whole entry): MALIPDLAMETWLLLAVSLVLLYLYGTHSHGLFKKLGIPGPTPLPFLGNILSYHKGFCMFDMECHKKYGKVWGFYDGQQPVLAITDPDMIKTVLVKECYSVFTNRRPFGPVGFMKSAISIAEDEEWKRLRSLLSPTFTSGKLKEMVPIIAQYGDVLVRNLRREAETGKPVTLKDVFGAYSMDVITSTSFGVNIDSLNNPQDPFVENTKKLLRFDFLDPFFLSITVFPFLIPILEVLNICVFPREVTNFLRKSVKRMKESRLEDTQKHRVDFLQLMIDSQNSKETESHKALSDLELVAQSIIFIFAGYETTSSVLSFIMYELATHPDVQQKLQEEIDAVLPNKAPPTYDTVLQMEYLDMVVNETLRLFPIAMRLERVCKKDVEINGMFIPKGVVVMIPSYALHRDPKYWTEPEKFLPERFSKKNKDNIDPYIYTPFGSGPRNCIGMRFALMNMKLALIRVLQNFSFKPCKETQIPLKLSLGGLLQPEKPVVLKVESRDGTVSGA

[17] = system: Salmonella typhimurium; test: Mutagenic activity in Salmonella Typhimurium TA98 by Ames test in absence of S9 fraction; format: toxicity, organism-based; settings: salmonella enterica subsp. enterica serovar typhimurium
[18] = system: Salmonella typhimurium; test: Mutagenic activity in Salmonella Typhimurium TA97a by Ames test in absence of S9 fraction; format: toxicity, organism-based; settings: salmonella enterica subsp. enterica serovar typhimurium
[19] = target: Voltage-gated inwardly rectifying potassium channel KCNH2 (Homo sapiens, UniProt Q12809); test: Displacement of [3H]astemizole from human ERG
Chain of Voltage-gated inwardly rectifying potassium channel KCNH2 (Q12809 whole entry): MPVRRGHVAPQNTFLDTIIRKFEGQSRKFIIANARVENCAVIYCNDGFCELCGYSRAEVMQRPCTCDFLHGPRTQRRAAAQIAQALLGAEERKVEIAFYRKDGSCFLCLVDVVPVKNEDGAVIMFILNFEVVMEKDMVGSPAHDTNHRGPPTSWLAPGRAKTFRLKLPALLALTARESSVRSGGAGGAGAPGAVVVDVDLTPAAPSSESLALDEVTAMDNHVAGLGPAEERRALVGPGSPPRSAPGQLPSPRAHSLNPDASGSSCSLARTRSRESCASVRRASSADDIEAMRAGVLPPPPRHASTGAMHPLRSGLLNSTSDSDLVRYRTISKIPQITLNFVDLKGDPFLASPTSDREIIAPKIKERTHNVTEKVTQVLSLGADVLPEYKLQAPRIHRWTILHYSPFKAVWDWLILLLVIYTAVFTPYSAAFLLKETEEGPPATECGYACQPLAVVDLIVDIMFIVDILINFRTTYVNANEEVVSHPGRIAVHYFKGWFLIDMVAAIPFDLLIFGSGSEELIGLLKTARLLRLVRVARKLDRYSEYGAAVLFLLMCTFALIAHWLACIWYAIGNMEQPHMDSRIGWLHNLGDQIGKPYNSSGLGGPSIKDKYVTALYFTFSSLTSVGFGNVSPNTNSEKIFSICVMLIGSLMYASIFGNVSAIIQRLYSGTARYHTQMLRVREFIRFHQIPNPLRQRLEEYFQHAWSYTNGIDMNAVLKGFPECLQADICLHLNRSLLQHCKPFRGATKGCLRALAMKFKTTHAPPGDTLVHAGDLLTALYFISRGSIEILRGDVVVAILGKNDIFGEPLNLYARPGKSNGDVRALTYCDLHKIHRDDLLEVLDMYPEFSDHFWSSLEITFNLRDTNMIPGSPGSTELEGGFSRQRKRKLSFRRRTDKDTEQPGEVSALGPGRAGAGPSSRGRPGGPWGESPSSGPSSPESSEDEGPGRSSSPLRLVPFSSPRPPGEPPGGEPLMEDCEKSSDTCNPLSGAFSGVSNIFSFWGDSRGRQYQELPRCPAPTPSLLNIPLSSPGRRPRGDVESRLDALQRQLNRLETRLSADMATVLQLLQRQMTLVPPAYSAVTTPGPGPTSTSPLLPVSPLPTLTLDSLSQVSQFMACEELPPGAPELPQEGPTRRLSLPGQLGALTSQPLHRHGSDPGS

[20] = Metabolic stability in rat liver microsomes assessed as half life; format: ADME, Microsome
[21] = Metabolic stability in human liver microsomes assessed as half life; format: ADME, Microsome
[22] = target: T1, Sphingosine 1-phosphate receptor 1; test: Agonist activity at human S1P1 receptor expressed in HEK293 cells assessed as inhibition of forskolin-stimulated cAMP production after 1 hr by HTRF assay; format: functional, cell-based
Method in brief: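 Human S1P₁ cAMP HTRF read-out; each EC₅₀ is the mean of three or more replicates.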

[23] = Protein binding in human; format: ADME, organism-based; settings: in vivo, read-out: PB (converted)
[24] = system: Salmonella typhimurium; test: Mutagenic activity in Salmonella Typhimurium TA1535 by Ames test in presence of S9 fraction; format: toxicity, organism-based; settings: salmonella enterica subsp. enterica serovar typhimurium
[25] = target: Sphingosine 1-phosphate receptor 1 (Rattus norvegicus, UniProt P48303); test: Agonist activity at rat S1P1 receptor expressed in HEK293 cells assessed as inhibition of forskolin-stimulated cAMP production after 1 hr by HTRF assay; format: functional, cell-based
Chain of Sphingosine 1-phosphate receptor 1 (Rattus norvegicus, UniProt P48303) (P48303 whole entry): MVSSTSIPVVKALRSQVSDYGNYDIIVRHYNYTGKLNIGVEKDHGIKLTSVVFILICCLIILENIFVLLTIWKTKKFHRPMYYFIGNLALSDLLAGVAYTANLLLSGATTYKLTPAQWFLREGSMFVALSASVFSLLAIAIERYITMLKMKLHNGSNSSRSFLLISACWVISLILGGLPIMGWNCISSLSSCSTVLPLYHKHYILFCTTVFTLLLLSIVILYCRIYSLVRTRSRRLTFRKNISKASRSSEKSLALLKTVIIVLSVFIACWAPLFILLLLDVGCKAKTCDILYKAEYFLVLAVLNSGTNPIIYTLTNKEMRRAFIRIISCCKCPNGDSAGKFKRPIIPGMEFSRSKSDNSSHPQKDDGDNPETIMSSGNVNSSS

[26] = target: Sphingosine 1-phosphate receptor 1 (Mus musculus, UniProt O08530); test: Agonist activity at mouse S1P1 receptor expressed in HEK293 cells assessed as inhibition of forskolin-stimulated cAMP production after 1 hr by HTRF assay; format: functional, cell-based
Chain of Sphingosine 1-phosphate receptor 1 (Mus musculus, UniProt O08530) (O08530 whole entry): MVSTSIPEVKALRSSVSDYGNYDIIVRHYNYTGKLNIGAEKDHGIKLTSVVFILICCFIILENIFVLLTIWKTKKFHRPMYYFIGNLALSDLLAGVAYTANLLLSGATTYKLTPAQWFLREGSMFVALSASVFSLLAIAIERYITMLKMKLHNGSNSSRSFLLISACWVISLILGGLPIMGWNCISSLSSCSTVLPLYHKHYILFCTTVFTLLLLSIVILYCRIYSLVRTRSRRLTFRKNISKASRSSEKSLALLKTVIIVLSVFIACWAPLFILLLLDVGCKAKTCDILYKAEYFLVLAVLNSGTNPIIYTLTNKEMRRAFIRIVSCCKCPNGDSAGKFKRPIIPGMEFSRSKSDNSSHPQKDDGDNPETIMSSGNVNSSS

[27] = system: Salmonella typhimurium; test: Mutagenic activity in Salmonella Typhimurium TA1535 by Ames test in absence of S9 fraction; format: toxicity, organism-based; settings: salmonella enterica subsp. enterica serovar typhimurium
[28] = target: Sphingosine 1-phosphate receptor 5 (Homo sapiens, UniProt Q9H228); test: Agonist activity at recombinant human S1P5 receptor expressed in HEK293 cells after 2 hrs by beta-arrestin assay; format: functional, cell-based
Chain of Sphingosine 1-phosphate receptor 5 (Q9H228 whole entry): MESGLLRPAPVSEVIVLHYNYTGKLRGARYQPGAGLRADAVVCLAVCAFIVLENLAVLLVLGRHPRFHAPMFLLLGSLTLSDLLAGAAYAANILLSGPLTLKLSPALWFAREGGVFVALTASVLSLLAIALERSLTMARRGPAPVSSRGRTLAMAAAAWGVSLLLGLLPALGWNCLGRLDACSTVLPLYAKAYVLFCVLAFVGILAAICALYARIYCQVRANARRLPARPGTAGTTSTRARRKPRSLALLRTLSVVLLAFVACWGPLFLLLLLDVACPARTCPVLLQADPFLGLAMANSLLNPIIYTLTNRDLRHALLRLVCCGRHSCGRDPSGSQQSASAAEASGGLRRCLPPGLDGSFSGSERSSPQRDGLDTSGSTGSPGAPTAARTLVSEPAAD

[29] = target: hERG (KCNH2) (Homo sapiens, UniProt Q12809); test: Inhibition of human ERG at 3 uM by patch clamp assay
[30] = AUC (0 to last) in Sprague-Dawley rat at 2 mg/kg, iv and 3 mg/kg, po; format: ADME, organism-based; settings: plasma
[31] = system: Salmonella typhimurium; test: Mutagenic activity in Salmonella Typhimurium TA98 by Ames test in presence of S9 fraction; format: toxicity, organism-based; settings: salmonella enterica subsp. enterica serovar typhimurium
[32] = target: T3, Cytochrome P450 1A2 (Homo sapiens, UniProt P05177); test: Inhibition of CYP1A2; format: ADME
T3 sequence (P05177 whole entry): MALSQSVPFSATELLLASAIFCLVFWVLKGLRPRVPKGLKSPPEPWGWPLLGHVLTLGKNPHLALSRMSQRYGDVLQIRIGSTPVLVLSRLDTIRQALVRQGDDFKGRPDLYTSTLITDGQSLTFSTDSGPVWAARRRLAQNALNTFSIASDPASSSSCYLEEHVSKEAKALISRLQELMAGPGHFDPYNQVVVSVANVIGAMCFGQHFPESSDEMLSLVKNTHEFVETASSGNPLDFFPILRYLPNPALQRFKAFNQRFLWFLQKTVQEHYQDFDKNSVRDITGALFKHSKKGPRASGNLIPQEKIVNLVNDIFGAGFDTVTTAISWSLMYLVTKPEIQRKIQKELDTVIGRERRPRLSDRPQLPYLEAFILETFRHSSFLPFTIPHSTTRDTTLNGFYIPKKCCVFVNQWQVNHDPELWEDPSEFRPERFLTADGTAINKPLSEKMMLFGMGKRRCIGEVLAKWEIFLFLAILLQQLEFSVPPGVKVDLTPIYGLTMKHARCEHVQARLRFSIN

[33] = Agonist activity at dog S1P1 receptor expressed in HEK293 cells assessed as inhibition of forskolin-stimulated cAMP production after 1 hr by HTRF assay; format: functional, cell-based; settings: HEK293, 1 h
[34] = Agonist activity at monkey S1P1 receptor expressed in HEK293 cells assessed as inhibition of forskolin-stimulated cAMP production after 1 hr by HTRF assay; format: functional, cell-based; settings: Macaca mulatta, HEK293, 1 h
[35] = system: Mus musculus; test: Immunomodulatory activity in po dosed BALB/C mouse assessed as induction of lymphopenia after 16 hrs; format: functional, organism-based
Method in brief: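 Male BALB/c mice were dosed orally at 1, 3 or 10 mg/kg, or with vehicle (0.5% methylcellulose in water). Blood was sampled up to 24 h post-dose for lymphocyte counts and plasma drug levels (mean ± SD). An indirect PK/PD model was fitted to give the blood concentration suppressing lymphocytes by 50%.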

[36] = Oral bioavailability in Sprague-Dawley rat at 3 mg/kg; format: ADME, organism-based; settings: in vivo
[37] = system: Mus musculus; test: Immunomodulatory activity BALB/C mouse assessed as induction of lymphopenia at 0.3 to 3 mg/kg, po after 24 hrs; format: functional, organism-based; settings: 1 to 10 mg/kg, in the assay text read “1 to 10 mg/kg” for “0.3 to 3 mg/kg”
[38] = Terminal half life in mouse; format: ADME, organism-based; settings: in vivo, read-out: beta t1/2 (converted)
[39] = Tmax in Sprague-Dawley rat at 2 mg/kg, iv and 3 mg/kg, po; format: ADME, organism-based; settings: in vivo
[40] = Half life in Sprague-Dawley rat at 1 mg/kg, iv and 1.5 mg/kg, po; format: ADME, organism-based; settings: in vivo
[41] = Tmax in Sprague-Dawley rat at 1 mg/kg, iv and 1.5 mg/kg, po; format: ADME, organism-based; settings: in vivo
[42] = Oral bioavailability in Sprague-Dawley rat at 1.5 mg/kg; format: ADME, organism-based; settings: in vivo
[43] = Volume of distribution at steady state in Sprague-Dawley rat at 1 mg/kg, iv and 1.5 mg/kg, po; format: ADME, organism-based; settings: in vivo, read-out: Vdss
[44] = Clearance in Sprague-Dawley rat at 1 mg/kg, iv and 1.5 mg/kg, po; format: ADME, organism-based; settings: in vivo
[45] = AUC (0 to last) in Sprague-Dawley rat at 1 mg/kg, iv and 1.5 mg/kg, po; format: ADME, organism-based; settings: plasma
[46] = system: Mus musculus; test: Immunomodulatory activity BALB/C mouse assessed as induction of lymphopenia at 1 mg/kg, po after 5 hrs; format: functional, organism-based; set-up: dose 1 mg/kg
Method in brief: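 Male BALB/c mice were given a single oral dose of 1.0 mg/kg or vehicle (0.5% methylcellulose). Blood lymphocytes were counted at one time point, 5 h post-dose, with n = 6 per dose group (mean ± SD). Lowering was judged relative to the vehicle group.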

[47] = Cmax in Sprague-Dawley rat at 1 mg/kg, iv and 1.5 mg/kg, po; format: ADME, organism-based; settings: in vivo

EC50 [1] [nM]	IC50 [3] [µM]	EC50 [4] [µM]	IC50 [5] [µM]	EC50 [10] [nM]	IC50 [13] [µM]	EC50 [15] [µM]	IC50 [16] [µM]	half-life [20] [min]	half-life [21] [min]	EC50 [22] [nM]	fraction unbound [23]	EC50 [25] [nM]	SMILES	Activity [8]	Activity [12]	Activity [14]	Activity [17]	Activity [18]	IC50 [19] [µM]	Activity [24]	other results
31	> 50	> 100	> 50	1330	> 50	> 100	> 50	> 60	> 60	1.2	0.003	1	N#Cc1cc(OC(F)(F)F)cc(-c2nc(-c3ccc4c(c3)CCN4C(=O)CCC(=O)O)no2)c1	Non-toxic	Non-toxic	Non-toxic	Non-toxic	Non-toxic	> 100	Non-toxic	Cmax [2]: 3820 ng/mL; half-life [6]: 174 min; clearance [7]: 0.75 mL/min/kg; fraction unbound [9]: 0.007; Vd [11]: 0.275 L/kg; EC50 [26]: 1.1 nM; Activity [27]: Non-toxic; EC50 [28]: 109 nM; inhibition at 3 µM [29]: 13%; AUC(0-t) [30]: 20200 ng·h/mL; Activity [31]: Non-toxic; IC50 [32]: > 50 µM; EC50 [33]: 0.7 nM; EC50 [34]: 0.8 nM; IC50 [35]: 0.431 µg/mL (≈ 0.912 µM); bioavailability [36]: 32.8%; Activity [37]: inactive; half-life [38]: 180 min; Tmax [39]: 2 h
39	34.8	> 100	> 50	160	> 50	3.1	> 50	> 60	> 60	4.6	0.006	1.3	O=C(O)CCC(=O)N1CCc2cc(-c3noc(-c4cc(C(F)(F)F)cc(C(F)(F)F)c4)n3)ccc21	Non-toxic	Non-toxic	Non-toxic	Non-toxic	Non-toxic	> 100	Non-toxic	half-life [40]: 510 min; Tmax [41]: 3 h; bioavailability [42]: 50.2%; Vd [43]: 0.564 L/kg; clearance [44]: 0.633 mL/min/kg; EC50 [26]: 1.4 nM; Activity [27]: Non-toxic; EC50 [28]: 88 nM; inhibition at 3 µM [29]: < 10%; Activity [31]: Non-toxic; IC50 [32]: > 50 µM; EC50 [33]: 1.3 nM; EC50 [34]: 1.1 nM; AUC(0-t) [45]: 16000 ng·h/mL; Activity [46]: Active; Cmax [47]: 1740 ng/mL
